Consider 167 variants from the RNAGym collection of RNA variant scans (doi:10.1002/anie.201605470).

B1: Osa-1-4 twister ribozyme (parent)
chain: CCGCCUAACACUGCCAAUGCCGGUCCCAAGCCCGGAUAAAAGUGGAGGGGGCGG

In the data set the parent is B1. Briefly: self-cleavage, relative activity (ratio to wild type); higher = more cleavage; co-transcriptional. The gist of the method:
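A DNA template encoding a 54-nucleotide twister ribozyme from Oryza sativa was made so that each of the 48 positions downstream of the cleavage site carried 97 % wild-type base and 1 % of each other base. Transcription in vitro ran for 2 h at 37 °C, during which the ribozyme could cleave itself. Reverse transcription used a template-switching oligonucleotide, and the products were PCR-amplified and deep-sequenced. Each read was scored as cleaved or uncleaved by whether upstream sequence was present, and relative activity is the fraction cleaved normalised to wild type.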
As for C32U C9U, the self-cleavage stood at 0.05.

For C32U C9G, the self-cleavage was found to be 0.09.

In the case of C31U U12A, the self-cleavage was 0.28.

In the case of C31U U12C, the self-cleavage turned out to be 0.11.

Consider C31U U12G, for which the self-cleavage amounted to 0.19.

With C32G U37C, the self-cleavage turned out to be 0.14.

On to C32G U37G, for which the self-cleavage turned out to be 0.19.

For C32G U37A, the self-cleavage stood at 0.16.

As for C31U G50A, the self-cleavage turned out to be 0.64.

On to C31U G50U, for which the self-cleavage was found to be 0.6.

As to C31U G50C, the self-cleavage was determined as 0.26.

Turning to C31U G54C, the self-cleavage came to 0.27.

In the case of C31U G54U, the self-cleavage came out at 0.5.

As to C31U G54A, the self-cleavage came out at 0.32.

C32A G19A: the self-cleavage stood at 0.07.

In the case of C32A G19C, the self-cleavage was determined as 0.02.

Take C32A G19U: the self-cleavage was determined as 0.04.

For C32G C33U, the self-cleavage amounted to 0.07.

Take C32G C33A: the self-cleavage worked out at 0.07.

Take C32G C33G: the self-cleavage was determined as 0.05.

On to C33A G48C, for which the self-cleavage is 0.05.

C33A G48U: the self-cleavage was found to be 0.04.

In the case of C33A G48A, the self-cleavage came to 0.04.

In the case of C32A G22U, the self-cleavage worked out at 0.06.

As for C32A G22A, the self-cleavage was found to be 0.08.

Turning to C32A G22C, the self-cleavage was determined as 0.03.

With C32A U43C, the self-cleavage amounted to 0.06.

On to C32A U43A, for which the self-cleavage is 0.07.

Take C32A U43G: the self-cleavage came out at 0.05.

As for C32G C52U, the self-cleavage worked out at 0.2.

As to C32G C52A, the self-cleavage was found to be 0.12.

C32G C52G: the self-cleavage was found to be 0.16.

C32G G50U: the self-cleavage came out at 0.11.

For the variant C32G G50C, the self-cleavage turned out to be 0.09.

On to C32G G50A, for which the self-cleavage amounted to 0.1.

In the case of C32A U12C, the self-cleavage was 0.04.

Take C32A U12A: the self-cleavage is 0.07.

As for C32A U12G, the self-cleavage stood at 0.06.

In the case of C32U G50U, the self-cleavage turned out to be 0.11.

As to C32U G50A, the self-cleavage was found to be 0.1.

For the variant C32U G50C, the self-cleavage came to 0.09.

As for C33A G42A, the self-cleavage amounted to 0.06.

For C33A G42U, the self-cleavage came out at 0.03.

Consider C33A G42C, for which the self-cleavage came to 0.06.

With C32U G13C, the self-cleavage is 0.01.

As for C32U G13U, the self-cleavage is 0.01.

In the case of C32U G13A, the self-cleavage is 0.03.

Take C32A G13U: the self-cleavage was found to be 0.01.

Consider C32A G13C, for which the self-cleavage stood at 0.01.

Regarding C32A G13A, the self-cleavage was 0.01.

Consider C33A G50A, for which the self-cleavage was found to be 0.1.

Turning to C33A G50C, the self-cleavage is 0.08.

As to C33A G50U, the self-cleavage stood at 0.1.

For the variant C32G G53U, the self-cleavage is 0.07.

In the case of C32G G53C, the self-cleavage was 0.06.

On to C32G G53A, for which the self-cleavage was determined as 0.1.

Regarding C32U G34U, the self-cleavage was found to be 0.08.

In the case of C32U G34A, the self-cleavage amounted to 0.09.

For C32U G34C, the self-cleavage is 0.07.

For the variant C32G U43G, the self-cleavage worked out at 0.11.

C32G U43A: the self-cleavage came to 0.1.

As for C32G U43C, the self-cleavage is 0.09.

With C32A C52A, the self-cleavage came out at 0.1.

As for C32A C52G, the self-cleavage is 0.1.

Take C32A C52U: the self-cleavage came out at 0.18.

Turning to C32U G23A, the self-cleavage came out at 0.85.

With C32U G23C, the self-cleavage was 0.03.

Regarding C32U G23U, the self-cleavage was found to be 0.12.

For the variant C32A U18G, the self-cleavage came out at 0.19.

Turning to C32A U18C, the self-cleavage is 0.07.

Regarding C32A U18A, the self-cleavage turned out to be 0.11.

With C33A G44U, the self-cleavage was 0.1.

For C33A G44A, the self-cleavage was 0.08.

As to C33A G44C, the self-cleavage was found to be 0.09.

With C33A C52U, the self-cleavage stood at 0.28.

For the variant C33A C52G, the self-cleavage was 0.17.

With C33A C52A, the self-cleavage stood at 0.11.

C32A G48A: the self-cleavage was determined as 0.03.

With C32A G48U, the self-cleavage came out at 0.03.

Regarding C32A G48C, the self-cleavage was determined as 0.04.

For C32G G51C, the self-cleavage turned out to be 0.05.

On to C32G G51U, for which the self-cleavage came to 0.07.

Consider C32G G51A, for which the self-cleavage amounted to 0.09.

For the variant C32A G47U, the self-cleavage stood at 0.04.

Consider C32A G47A, for which the self-cleavage was 0.04.

In the case of C32A G47C, the self-cleavage came to 0.03.

Turning to C32U G44C, the self-cleavage amounted to 0.09.

For the variant C32U G44U, the self-cleavage stood at 0.07.

As for C32U G44A, the self-cleavage was determined as 0.08.

As to C32U U24C, the self-cleavage came out at 0.06.

With C32U U24A, the self-cleavage was 0.06.

Turning to C32U U24G, the self-cleavage worked out at 0.01.

Take C32G G34C: the self-cleavage is 0.06.

Turning to C32G G34U, the self-cleavage stood at 0.08.

On to C32G G34A, for which the self-cleavage worked out at 0.09.

On to C32U C52U, for which the self-cleavage was found to be 0.2.

As to C32U C52A, the self-cleavage is 0.13.

Consider C32U C52G, for which the self-cleavage was determined as 0.15.

Turning to C32G G48U, the self-cleavage was 0.03.

Regarding C32G G48C, the self-cleavage was 0.04.

With C32G G48A, the self-cleavage amounted to 0.05.

With C32U G49U, the self-cleavage is 0.05.

In the case of C32U G49A, the self-cleavage was determined as 0.05.

For the variant C32U G49C, the self-cleavage is 0.03.

Take C32G G23U: the self-cleavage was 0.29.

In the case of C32G G23A, the self-cleavage amounted to 0.27.

As for C32G G23C, the self-cleavage is 0.08.

C32G G47C: the self-cleavage was found to be 0.04.

With C32G G47U, the self-cleavage came to 0.04.

For the variant C32G G47A, the self-cleavage is 0.09.

In the case of C33A U12A, the self-cleavage was found to be 0.06.

As to C33A U12G, the self-cleavage stood at 0.06.

For the variant C33A U12C, the self-cleavage was 0.06.

In the case of C33A G54U, the self-cleavage came out at 0.24.

On to C33A G54C, for which the self-cleavage was found to be 0.07.

Take C33A G54A: the self-cleavage turned out to be 0.11.

For C32G G54U, the self-cleavage came out at 0.25.

For the variant C32G G54A, the self-cleavage came to 0.15.

Take C32G G54C: the self-cleavage was 0.09.

On to C32U G47A, for which the self-cleavage came to 0.06.

Turning to C32U G47C, the self-cleavage stood at 0.04.

As for C32U G47U, the self-cleavage turned out to be 0.06.

Take C33A G53U: the self-cleavage amounted to 0.06.

With C33A G53A, the self-cleavage stood at 0.08.

Regarding C33A G53C, the self-cleavage is 0.04.

On to C32U G30U, for which the self-cleavage worked out at 0.02.

As to C32U G30A, the self-cleavage amounted to 0.02.

As to C32U G30C, the self-cleavage was 0.02.

On to C32A G50C, for which the self-cleavage stood at 0.07.

C32A G50A: the self-cleavage was found to be 0.05.

On to C32A G50U, for which the self-cleavage amounted to 0.08.

As for C32A G42A, the self-cleavage is 0.06.

Take C32A G42U: the self-cleavage worked out at 0.02.

Turning to C32A G42C, the self-cleavage was determined as 0.06.

C32G G44A: the self-cleavage was 0.11.

Consider C32G G44U, for which the self-cleavage came out at 0.08.

With C32G G44C, the self-cleavage was determined as 0.07.

For the variant C32U U18G, the self-cleavage amounted to 0.22.

As to C32U U18C, the self-cleavage stood at 0.18.

On to C32U U18A, for which the self-cleavage came to 0.16.

C33A U37C: the self-cleavage stood at 0.14.

As for C33A U37A, the self-cleavage came to 0.34.

As for C33A U37G, the self-cleavage worked out at 0.29.

C33A G23U: the self-cleavage worked out at 0.04.

Turning to C33A G23C, the self-cleavage is 0.02.

As to C33A G23A, the self-cleavage stood at 0.06.

As to C32A G54A, the self-cleavage came to 0.11.

For the variant C32A G54U, the self-cleavage is 0.18.

Regarding C32A G54C, the self-cleavage is 0.06.

On to C32G, for which the self-cleavage is 0.18.

As to C32A, the self-cleavage amounted to 0.15.

With C32U, the self-cleavage was 0.24.

In the case of C32A G30A, the self-cleavage was 0.02.

As to C32A G30C, the self-cleavage came out at 0.03.

With C32A G30U, the self-cleavage was determined as 0.02.

For the variant C33A U24C, the self-cleavage is 0.05.

Regarding C33A U24A, the self-cleavage came to 0.05.

On to C33A U24G, for which the self-cleavage came to 0.02.

C32U C33A: the self-cleavage was 0.04.

For the variant C32U C33U, the self-cleavage amounted to 0.06.

As to C32U C33G, the self-cleavage was determined as 0.02.

For C32A G34C, the self-cleavage worked out at 0.08.

As for C32A G34A, the self-cleavage was determined as 0.06.

C32A G34U: the self-cleavage amounted to 0.05.

Consider C32U U43A, for which the self-cleavage worked out at 0.09.

Consider C32U U43C, for which the self-cleavage amounted to 0.06.

Consider C32U U43G, for which the self-cleavage is 0.09.
